Reference: ChEMBL document CHEMBL3856288, “Amidate Prodrugs of Deoxythreosyl Nucleoside Phosphonates as Dual Inhibitors of HIV and HBV Replication” (J Med Chem, 2016)
pEC50: −log10 of the molar value.

Legend:
[1] = system: Human immunodeficiency virus 1; assay: Antiviral activity against HIV1 3B infected in human MT4 cells assessed as protection against virus-induced cytopathic effect after 5 days by MTT assay; format: functional, cell-based; settings: Human immunodeficiency virus 1, 3B, MT4, 120 h
[2] = Antiviral activity against HIV2 ROD infected in human MT4 cells assessed as protection against virus-induced cytopathic effect after 5 days by MTT assay; format: functional, cell-based, Human immunodeficiency virus type 2 (ISOLATE ROD); settings: Human immunodeficiency virus 2, MT4, 120 h
[3] = Cytotoxicity against human MT4 cells assessed as decrease in cell viability after 5 days by MTT assay; format: toxicity, cell-based
[4] = Selectivity index, ratio of CC50 for human MT4 cells to EC50 for HIV1 3B infected in human MT4 cells; format: toxicity, cell-based; settings: read-out: Ratio CC50/EC50
[5] = Selectivity index, ratio of CC50 for human MT4 cells to EC50 for HIV2 ROD infected in human MT4 cells; format: toxicity, cell-based; settings: read-out: Ratio CC50/EC50
[6] = system: Hepatitis B virus; assay: Antiviral activity against HBV ayw1 infected in human HepG2(2.2.15) cells assessed as reduction in viral replication by measuring extracellular viral DNA copy number after 6 days by real-time qPCR method; format: functional, cell-based; settings: ayw1, HepG2 2.2.15, 144 h
In short: (§1)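 HepG2 2.2.15 cells (stable line carrying two copies of the HBV ayw1 genome) were seeded at 1.5 × 10^4 cells/well in DMEM with 2% FBS and G418. After 16−24 h, compound was added in triplicate, and medium plus compound was renewed on day 3. On day 6, supernatant was Pronase-treated and extracellular HBV DNA was quantified by TaqMan qPCR against an HBV DNA standard curve to give EC50/EC90. Cell viability was read by MTS uptake to give CC50.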

[7] = Cytotoxicity against human HepG2(2.2.15) cells assessed as reduction in cell viability by MTS assay; format: toxicity, cell-based; in short: as §1
[8] = Selectivity ratio of CC50 for human HepG2(2.2.15) cells to EC50 for reduction in HBV ayw1 extracellular DNA copy number; settings: read-out: Ratio CC50/EC50
In short: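 HepG2 2.2.15 cells (two HBV ayw1 genome copies), 1.5 × 10^4 cells/well in DMEM with 2% FBS and G418; compound dosed in triplicate and medium renewed on day 3. On day 6, Pronase-treated supernatant HBV DNA measured by TaqMan qPCR against a standard curve, giving EC50. MTS uptake gave CC50, and the ratio was calculated from these.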

[9] = system: Hepatitis B virus; assay: Antiviral activity against HBV ayw1 infected in human HepG2(2.2.15) cells assessed as reduction in viral replication by measuring intracellular viral DNA copy number after 6 days by real-time qPCR method; format: functional, cell-based; settings: ayw1, HepG2 2.2.15, 144 h
In short: (§2)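 The protocol was the same as the primary HepG2 2.2.15 assay (triplicate dosing, medium plus compound renewed on day 3, 6-day course). At the end, total intracellular DNA was isolated from the cells and HBV DNA copy number was measured by TaqMan qPCR to give EC50/EC90. CC50 came from MTS viability, and SI was taken as CC50/EC50.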

[10] = Selectivity ratio of CC50 for human HepG2(2.2.15) cells to EC50 for reduction in HBV ayw1 intracellular DNA copy number; format: ADME, cell-based; settings: read-out: Ratio CC50/EC50; in short: as §2
[11] = Chemical stability of the compound in pH 1 phosphate buffer at 2 mg after 1 to 2 hrs by 31P NMR method; format: physicochemical
In short: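 Prodrug (2.0 mg) dissolved in 0.2 mL acetone-d6 plus 0.3 mL pH 1 buffer (equal parts 0.2 M HCl and 0.2 M KCl); in situ 31P NMR (202 MHz) at 37 °C, spectra recorded every 30 min over 14 h, tracking loss of the diastereomer peaks.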

[12] = Chemical stability of the compound in pH 8 phosphate buffer assessed as parent compound remaining at 2 mg after 14 hrs by 31P NMR method; format: physicochemical; settings: read-out: Stability
In short: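 Prodrug (2 mg) in 0.2 mL acetone-d6 plus 0.3 mL pH 8 buffer (0.1 M Na2HPO4 adjusted with 0.1 M HCl); in situ 31P NMR (202 MHz) at 37 °C, spectra every 30 min over 14 h; parent remaining followed by diastereomer peak disappearance.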

[13] = Drug metabolism in acetone-d6/pH 7.6 Trizma buffer assessed as baker's yeast carboxypeptidase Y-mediated (S)-2-((((3R,5R)-5-(6-amino-9H-purin-9-yl)tetrahydrofuran-3-yloxy)methyl)oxidophosphorylamino)-4-(isopentyloxy)-4-oxobutanoate formation at 1 mg after 3 hrs by RP-HPLC/mass spectra analysis; format: ADME; settings: saccharomyces cerevisiae, pH 7.6, 3 h
[14] = Half life in human liver S9 fraction at 100 uM by HPLC-UV method; format: ADME, subcellular
In short: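 Incubation started by adding human liver S9 fraction (4 mg/mL) at 37 °C; aliquots at 0, 10, 20, 30, 60 min quenched in acetonitrile, centrifuged, supernatant analysed by C18 HPLC with UV at 260 nm; parent peak area versus time 0 gave percent remaining and half-life.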

[15] = Half life in human liver microsomes at 0.1 uM in presence of NADPH-regenerating system by HPLC MS/MS method; format: ADME
In short: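 Pooled liver microsomes preincubated 10 min at 37 °C with NADPH-regenerating system (1 mM NADP, 5 mM G6P, 1 U/mL G6PDHase) in phosphate buffer pH 7.4, 3 mM MgCl2, 1 mM EDTA; compound added at 0.1 μM final; samples at 0, 15, 30, 45, 60 min quenched in acetonitrile/methanol, analysed by HPLC MS/MS.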

[16] = system: Human immunodeficiency virus 1; assay: Antiviral activity against HIV1 3B infected in human MT2 cells assessed as protection against virus-induced cytopathic effect after 5 days by XTT assay; format: functional, cell-based; settings: Human immunodeficiency virus 1, 3B, MT2, 120 h

Cc1cn([C@H]2C[C@@H](OCP(=O)(N[C@@H](C)C(=O)OC(C)C)Oc3ccccc3)CO2)c(=O)[nH]c1=O (stereo partly specified)
pEC50 [1]: 6.25
pEC50 [2]: 6.37
CC50 at 120 h [3]: 127 µM
selectivity ratio [4]: 223
selectivity ratio [5]: 295
pEC50 [6]: 6.59
EC90 [6]: > 10 µM
CC50 [7]: > 100 µM
selectivity ratio [8]: > 38

Cc1cn([C@H]2C[C@@H](OCP(=O)(O)O)CO2)c(=O)[nH]c1=O
pEC50 [1]: 4.57
pEC50 [2]: 4.63
CC50 at 120 h [3]: 297 µM
selectivity ratio [4]: 11
selectivity ratio [5]: 13
pEC50 [6]: 4.40
CC50 [7]: > 100 µM
selectivity ratio [8]: > 2.49

CC(C)OC(=O)[C@H](C)NP(=O)(CO[C@H]1CO[C@@H](n2ccc(N)nc2=O)C1)N[C@@H](C)C(=O)OC(C)C
pEC50 [1]: < 3.71
pEC50 [2]: < 3.71
CC50 at 120 h [3]: ≥ 193 µM
pEC50 [6]: < 4.00
EC90 [6]: > 100 µM
CC50 [7]: > 100 µM

CC(C)CCOC(=O)C[C@H](NP(=O)(CO[C@H]1CO[C@@H](n2cnc3c(N)ncnc32)C1)Oc1ccccc1)C(=O)OCCC(C)C (stereo partly specified)
pEC50 [1]: 7.67
pEC50 [2]: 8.44
CC50 at 120 h [3]: 16.9 µM
selectivity ratio [4]: 792
selectivity ratio [5]: 4810
pEC50 [6]: 8.00
EC90 [6]: 0.98 µM
CC50 [7]: 35.2 µM
selectivity ratio [8]: > 1250
pEC50 [9]: > 8.00
EC90 [9]: 0.36 µM
selectivity ratio [10]: 8810
Stability [11]: Unstable
remaining at 14 h [12]: 43%
Drug metabolism [13]: Metabolite_Detected
half-life at 100 µM [14]: 12.1 min
half-life at 0.1 µM [15]: 8 min

CCCOC(=O)[C@H](Cc1ccccc1)NP(=O)(CO[C@H]1CO[C@@H](n2cc(C)c(=O)[nH]c2=O)C1)N[C@@H](Cc1ccccc1)C(=O)OCCC
pEC50 [1]: 7.53
pEC50 [2]: 7.69
CC50 at 120 h [3]: 56.6 µM
selectivity ratio [4]: 1970
selectivity ratio [5]: 2780
pEC50 [6]: 6.55
EC90 [6]: > 10 µM
CC50 [7]: > 10 µM
selectivity ratio [8]: > 36

C[C@H](Cn1cnc2c(N)ncnc21)OCP(=O)(O)O [TENOFOVIR ANHYDROUS]
pEC50 [16]: 5.30

CC(C)OC(=O)[C@H](C)NP(=O)(CO[C@H]1CO[C@@H](n2cnc3c(N)ncnc32)C1)Oc1ccccc1 (stereo partly specified)
pEC50 [1]: 6.99
pEC50 [2]: 7.27
CC50 at 120 h [3]: 61.8 µM
selectivity ratio [4]: 597
selectivity ratio [5]: 1150
pEC50 [6]: 7.52
EC90 [6]: > 10 µM
CC50 [7]: > 10 µM
selectivity ratio [8]: > 333
half-life at 100 µM [14]: > 60 min
half-life at 0.1 µM [15]: > 60 min

CC(C)OC(=O)[C@H](C)NP(=O)(CO[C@H]1CO[C@@H](n2cnc3c(=O)[nH]c(N)nc32)C1)N[C@@H](C)C(=O)OC(C)C
pEC50 [1]: < 4.01
pEC50 [2]: < 4.01
CC50 at 120 h [3]: ≥ 97.6 µM
pEC50 [6]: < 4.00
EC90 [6]: > 100 µM
CC50 [7]: > 100 µM

Nc1ncnc2c1ncn2[C@H]1C[C@@H](OCP(=O)(O)O)CO1
pEC50 [1]: 5.33
pEC50 [2]: 5.28
CC50 at 120 h [3]: ≥ 315 µM
selectivity ratio [4]: ≥ 67
selectivity ratio [5]: ≥ 60
pEC50 [6]: 6.30
CC50 [7]: > 100 µM
selectivity ratio [8]: > 200

CC(C)OC(=O)[C@H](C)NP(=O)(CO[C@H]1CO[C@@H](n2ccc(N)nc2=O)C1)Oc1ccccc1 (stereo partly specified)
pEC50 [1]: < 3.80
pEC50 [2]: < 3.80
CC50 at 120 h [3]: > 160 µM
pEC50 [6]: 4.32
CC50 [7]: > 100 µM
selectivity ratio [8]: > 2
